In ChEMBL document CHEMBL1152928, “Ingol and ingenol diterpenes from the aerial parts of Euphorbia royleana and their antiangiogenic activities” (J Nat Prod, 2009):

Key:
[1] = Antiangiogenic activity in zebrafish embryo assessed as inhibition of intersegmental vessels growth after 24 hours by alkaline phosphatase staining; type: functional, tissue-based, Danio rerio
In short: (§1)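 Embryos at 24 hpf randomly distributed into wells and exposed 24 h. Intersegmental vessels visualized by GFP labeling plus endogenous alkaline phosphatase staining. Activity derived from inhibition ratio of angiogenesis versus 0.1% DMSO vehicle control. PTK787 positive control.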

[2] = Antiangiogenic activity in zebrafish embryo assessed as inhibition of intersegmental vessel growth at 3 ug/mL after 24 hours by alkaline phosphatase staining relative to control; type: functional, Danio rerio; in short: as §1
[3] = Antiangiogenic activity in zebrafish embryo assessed as inhibition of intersegmental vessel growth at 10 ug/mL after 24 hours by alkaline phosphatase staining relative to control; type: functional, Danio rerio; in short: as §1
[4] = Antiangiogenic activity in zebrafish embryo assessed as inhibition of intersegmental vessel growth at 5 ug/mL after 24 hours by alkaline phosphatase staining relative to PTK787; type: functional, Danio rerio
[5] = Antiangiogenic activity in zebrafish embryo assessed as inhibition of intersegmental vessel growth at 1 ug/mL after 24 hours by alkaline phosphatase staining relative to control; type: functional, Danio rerio; in short: as §1
[6] = Antiangiogenic activity in zebrafish embryo assessed as inhibition of intersegmental vessel growth at 0.1 ug/mL after 24 hours by alkaline phosphatase staining relative to control; type: functional, Danio rerio; in short: as §1

Question: With `C/C=C(\C)C(=O)O[C@H]1[C@H]2[C@@H]([C@H](OC(C)=O)[C@@H](C)C(=O)[C@@]34C[C@H](C)[C@H](OC(=O)/C(C)=C/C)[C@]3(/C=C(\C)[C@H]1OC(=O)c1ccccc1)O4)C2(C)C` as the molecule, how does the IC50 [1] read?
Answer: > 5 µg/mL

Question: And the “inhibition (INH)” value [2]?
Answer: 4.7%

Question: And the “inhibition (INH)” value [3]?
Answer: 12.2%

Question: And the “inhibition (INH)” value [4]?
Answer: 1.1%

Question: What does the source list for `CC(=O)O[C@H]1[C@H]2[C@@H]([C@H](OC(C)=O)[C@@H](C)C(=O)[C@@]34C[C@H](C)[C@H](OC(=O)c5ccccc5)[C@]3(/C=C(\C)[C@H]1OC(=O)c1ccccc1)O4)C2(C)C`?
Answer: IC50 [1]: > 5 µg/mL; inhibition (INH) [5]: 1.8%; inhibition (INH) [2]: 1.8%; inhibition (INH) [3]: 1.8%

Question: Which IC50 [1] does the source give for `Clc1ccc(Nc2nnc(Cc3ccncc3)c3ccccc23)cc1.O=C(O)CCC(=O)O` here?
Answer: 0.15 µg/mL

Question: And the “inhibition (INH)” value [5]?
Answer: 95.5%

Question: What about the “inhibition (INH)” value [3] of the same molecule?
Answer: 100%

Question: What about the “inhibition (INH)” value [6] of the same molecule?
Answer: 34.6%

Question: What does the source list for `CC(=O)O[C@H]1[C@@H]2[C@H]([C@H](OC(=O)c3ccccc3)[C@H](O)/C(C)=C/[C@@]34O[C@@]3(C[C@@H](C)[C@@H]4OC(=O)c3ccccc3)C(=O)[C@@H]1C)C2(C)C`?
Answer: IC50 [1]: > 5 µg/mL; inhibition (INH) [5]: 1.1%; inhibition (INH) [2]: 1.8%; inhibition (INH) [3]: 3.6%

Question: Which IC50 [1] does the source give for `C/C=C(\C)C(=O)O[C@H]1[C@H]2[C@@H]([C@H](OC(C)=O)[C@@H](C)C(=O)[C@@]34C[C@H](C)[C@H](OC(=O)/C(C)=C/C)[C@]3(/C=C(\C)[C@H]1O)O4)C2(C)C` here?
Answer: > 5 µg/mL

Question: And the “inhibition (INH)” value [5]?
Answer: 2.9%

Question: What about the “inhibition (INH)” value [2] of the same molecule?
Answer: 3.6%

Question: And the “inhibition (INH)” value [3]?
Answer: 4.7%

Question: With `CC(=O)O[C@H]1[C@H]2[C@@H]([C@H](OC(C)=O)[C@@H](C)C(=O)[C@@]34C[C@H](C)[C@H](OC(C)=O)[C@]3(/C=C(\C)[C@H]1OC(=O)c1ccccc1)O4)C2(C)C` as the molecule, how does the IC50 [1] read?
Answer: > 5 µg/mL

Question: With `C/C=C(\C)C(=O)O[C@H]1[C@H]2[C@@H]([C@H](OC(C)=O)[C@@H](C)C(=O)[C@@]34C[C@H](C)[C@H](OC(=O)c5ccccc5)[C@]3(/C=C(\C)[C@H]1O)O4)C2(C)C` as the molecule, how does the IC50 [1] read?
Answer: > 5 µg/mL

Question: And the “inhibition (INH)” value [2]?
Answer: 5.4%

Question: What about the “inhibition (INH)” value [3] of the same molecule?
Answer: 3.2%

Question: What about the “inhibition (INH)” value [4] of the same molecule?
Answer: 0%

Question: With `CC(=O)O[C@H]1[C@@H]2[C@H]([C@H](OC(=O)c3ccccc3)[C@H](O)/C(C)=C/[C@@]34O[C@@]3(C[C@H](C)[C@@H]4OC(=O)c3ccccc3)C(=O)[C@@H]1C)C2(C)C` as the molecule, how does the IC50 [1] read?
Answer: > 5 µg/mL

Question: And the “inhibition (INH)” value [5]?
Answer: 0%

Question: And the “inhibition (INH)” value [2]?
Answer: 2.1%

Question: What about the “inhibition (INH)” value [3] of the same molecule?
Answer: 0%

Question: Which results are given for `C/C=C(\C)C(=O)O[C@H]1[C@@H](C)C[C@@]23O[C@@]12/C=C(\C)[C@@H](O)[C@@H](OC(=O)c1ccccc1)[C@H]1[C@@H]([C@H](OC(C)=O)[C@@H](C)C3=O)C1(C)C`?
Answer: IC50 [1]: > 5 µg/mL; inhibition (INH) [5]: 4.7%; inhibition (INH) [2]: 3.6%; inhibition (INH) [3]: 4.7%

Question: What does the source list for `C/C=C(\C)C(=O)O[C@@H]1/C(C)=C/[C@@]23O[C@@]2(C[C@H](C)[C@@H]3OC(=O)/C(C)=C/C)C(=O)[C@H](C)[C@@H](OC(C)=O)[C@@H]2[C@H]([C@@H]1OC(C)=O)C2(C)C`?
Answer: IC50 [1]: > 5 µg/mL; inhibition (INH) [2]: 5.8%; inhibition (INH) [3]: 5%; inhibition (INH) [4]: 5.8%

Question: For `C/C=C(\C)C(=O)O[C@H]1[C@H]2[C@@H]([C@H](OC(C)=O)[C@@H](C)C(=O)[C@@]34C[C@@H](C)[C@H](OC(=O)c5ccccc5)[C@]3(/C=C(\C)[C@H]1O)O4)C2(C)C`, which IC50 [1] is on record?
Answer: > 5 µg/mL

Question: And the “inhibition (INH)” value [5]?
Answer: 5.4%

Question: What about the “inhibition (INH)” value [2] of the same molecule?
Answer: 1.1%

Question: What about the “inhibition (INH)” value [3] of the same molecule?
Answer: 0%
